Experimental data as given in ChEMBL document CHEMBL5108039, “Piperazine tethered bergenin heterocyclic hybrids: design, synthesis, anticancer activity, and molecular docking studies” (RSC Med Chem, 2022).
Active and inactive are the calls of the source. The rule behind the calls is not given here.

How the values were obtained:
SCC-9 [1] = assay: Induction of apoptosis in human SCC-9 cells assessed as upregulation of E-cad gene expression at 16 uM by qRT-PCR analysis; type: functional, cell-based
CAL-27 [2] = assay: Induction of apoptosis in human CAL-27 cells assessed as upregulation of E-cad gene expression at 32 uM by qRT-PCR analysis; type: functional, cell-based
Method in brief: (§1)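 CAL27 cells were treated with test agents at different concentrations. Relative mRNA levels of vimentin, E-cad, Nanog, Oct-4, Bax and Bcl-2 were then quantified by qRT-PCR as apoptosis, EMT and stemness markers.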

SCC-9 [3] = assay: Induction of apoptosis in human SCC-9 cells assessed as downregulation of vimentin gene expression at 32 uM by qRT-PCR analysis; type: functional, cell-based
SCC-9 [4] = assay: Induction of apoptosis in human SCC-9 cells assessed as late apoptotic cells at 32.4 uM incubated for 24 hrs by Annexin V-FITC/PI staining based flow cytometric analysis (reference value: 1.4 %); type: functional
CAL-27 [5] = assay: Induction of apoptosis in human CAL-27 cells assessed as downregulation of BcL-2 gene expression at 32 uM by qRT-PCR analysis; type: functional, cell-based
Method in brief: (§2)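 CAL27 cells were treated with test compounds at several concentrations. Relative expression of vimentin, E-cad, Nanog, Oct-4, Bax and BcL-2 was measured by qRT-PCR against vehicle-treated control cells.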

CAL-27 [6] = assay: Induction of apoptosis in human CAL-27 cells assessed as downregulation of vimentin gene expression at 16 uM by qRT-PCR analysis; type: functional, cell-based; method in brief: as §2
CAL-27 [7] = assay: Induction of apoptosis in human CAL-27 cells assessed as downregulation of Nanog gene expression at 32 uM by qRT-PCR analysis; type: functional, cell-based; method in brief: as §2
CAL-27 [8] = assay: Induction of apoptosis in human CAL-27 cells assessed as downregulation of Nanog gene expression at 16 uM by qRT-PCR analysis; type: functional, cell-based; method in brief: as §2
CAL-27 [9] = assay: Cytotoxicity against human CAL-27 cells assessed as cell growth inhibition; type: functional, cell-based
Method in brief: (§3)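 Compounds were dissolved in sterile DMSO as 10 mg ml−1 stocks and tested for in vitro growth inhibition of human cancer cell lines. Doxorubicin was the standard drug and DMSO (0.01%) the vehicle control. IC50 values are reported as means.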

SCC-9 [10] = assay: Cytotoxicity against human SCC-9 cells assessed as cell growth inhibition; type: functional, cell-based; method in brief: as §3
SCC-9 [11] = assay: Induction of apoptosis in human SCC-9 cells assessed as live cells at 16.2 uM incubated for 24 hrs by Annexin V-FITC/PI staining based flow cytometric analysis (reference value: 95.7 %); type: functional
MCF7 = assay: Cytotoxicity against human MCF7 cells assessed as cell growth inhibition; type: functional, cell-based; method in brief: as §3
SCC-9 [12] = assay: Induction of apoptosis in human SCC-9 cells assessed as downregulation of BcL-2 gene expression at 16 uM by qRT-PCR analysis; type: functional, cell-based
HCT-15 = assay: Cytotoxicity against human HCT-15 cells assessed as cell growth inhibition; type: functional, cell-based; method in brief: as §3
A549 = assay: Cytotoxicity against human A549 cells assessed as cell growth inhibition; type: functional, cell-based
Method in brief: (§4)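 Compounds were dissolved in sterile DMSO as 10 mg ml−1 stocks and tested in vitro for cytotoxicity in a cell-line panel, with DMSO (0.01%) as vehicle control and doxorubicin as standard. Mean IC50 values were reported, and the normal lung epithelial cells were tested up to 100 μM.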

SCC-9 [13] = assay: Induction of apoptosis in human SCC-9 cells assessed as upregulation of Bax gene expression at 32 uM by qRT-PCR analysis; type: functional, cell-based
SCC-9 [14] = assay: Induction of apoptosis in human SCC-9 cells assessed as upregulation of E-cad gene expression at 32 uM by qRT-PCR analysis; type: functional, cell-based
CAL-27 [15] = assay: Induction of apoptosis in human CAL-27 cells assessed as upregulation of Bax gene expression at 32 uM by qRT-PCR analysis; type: functional, cell-based; method in brief: as §1
SCC-9 [16] = assay: Induction of apoptosis in human SCC-9 cells assessed as early apoptotic cells at 32.4 uM incubated for 24 hrs by Annexin V-FITC/PI staining based flow cytometric analysis (reference value: 2.8 %); type: functional
SCC-9 [17] = assay: Induction of apoptosis in human SCC-9 cells assessed as early apoptotic cells at 16.2 uM incubated for 24 hrs by Annexin V-FITC/PI staining based flow cytometric analysis (reference value: 2.8 %); type: functional
CAL-27 [18] = assay: Induction of apoptosis in human CAL-27 cells assessed as upregulation of Bax gene expression at 16 uM by qRT-PCR analysis; type: functional, cell-based; method in brief: as §1
SCC-9 [19] = assay: Induction of apoptosis in human SCC-9 cells assessed as downregulation of Nanog gene expression at 32 uM by qRT-PCR analysis; type: functional, cell-based
SCC-9 [20] = assay: Induction of apoptosis in human SCC-9 cells assessed as downregulation of Oct-4 gene expression at 32 uM by qRT-PCR analysis; type: functional, cell-based
SCC-9 [21] = assay: Induction of apoptosis in human SCC-9 cells assessed as downregulation of Oct-4 gene expression at 16 uM by qRT-PCR analysis; type: functional, cell-based
SCC-9 [22] = assay: Induction of apoptosis in human SCC-9 cells assessed as downregulation of Nanog gene expression at 16 uM by qRT-PCR analysis; type: functional, cell-based
CAL-27 [23] = assay: Cell cycle arrest in human CAL-27 cells assessed as accumulation at G2/M phase at 32 uM incubated for 24 hrs by flow cytometry (reference value: 11.9 %); type: functional
CAL-27 [24] = assay: Induction of apoptosis in human CAL-27 cells assessed as downregulation of vimentin gene expression at 32 uM by qRT-PCR analysis; type: functional, cell-based; method in brief: as §2
CAL-27 [25] = assay: Cell cycle arrest in human CAL-27 cells assessed as accumulation at G2/M phase at 16 uM incubated for 24 hrs by flow cytometry (reference value: 11.9 %); type: functional
SCC-9 [26] = assay: Induction of apoptosis in human SCC-9 cells assessed as late apoptotic cells at 16.2 uM incubated for 24 hrs by Annexin V-FITC/PI staining based flow cytometric analysis (reference value: 1.4 %); type: functional
CAL-27 [27] = assay: Induction of apoptosis in human CAL-27 cells assessed as live cells at 32 uM incubated for 24 hrs by Annexin V-FITC/PI staining based flow cytometric analysis (reference value: 99.8 %); type: functional
Method in brief: (§5)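 CAL27 cells were treated with vehicle, doxorubicin or test compounds at 10–63 μM, and apoptosis was assessed by annexin V–FITC/PI staining with flow cytometry. Cells were scored as live, early apoptotic, late apoptotic or necrotic. The vehicle was DMSO (0.01%).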

[28] = Cytotoxicity against human BEAS-2B cells assessed as cell growth inhibition; type: toxicity, cell-based; method in brief: as §4
CAL-27 [29] = assay: Induction of apoptosis in human CAL-27 cells assessed as early apoptotic cells at 16 uM incubated for 24 hrs by Annexin V-FITC/PI staining based flow cytometric analysis (reference value: 0.1 %); type: functional; method in brief: as §5
SCC-9 [30] = assay: Cell cycle arrest in human SCC-9 cells assessed as accumulation at G0/G1 phase at 32.4 uM incubated for 24 hrs by flow cytometry (reference value: 70.8 %); type: functional
CAL-27 [31] = assay: Cell cycle arrest in human CAL-27 cells assessed as accumulation at G0/G1 phase at 32 uM incubated for 24 hrs by flow cytometry (reference value: 77.6 %); type: functional
SCC-9 [32] = assay: Cell cycle arrest in human SCC-9 cells assessed as accumulation at G0/G1 phase at 16.2 uM incubated for 24 hrs by flow cytometry (reference value: 70.8 %); type: functional

COc1ccc(-c2csc(NC(=O)CN3CCN(Cc4c(O)c(OC)c(O)c5c4C(=O)OC4C5O[C@H](CO)[C@@H](O)[C@@H]4O)CC3)n2)cc1 (stereo not given in full)
Activity (SCC-9 [1]): Active
Activity (CAL-27 [2]): Active
Activity (SCC-9 [3]): Active
Activity (SCC-9 [4]): 17.5%
Activity (CAL-27 [5]): Active
Activity (CAL-27 [6]): Active
Activity (CAL-27 [7]): Active
Activity (CAL-27 [8]): Active
IC50 (CAL-27 [9]): 16 µM
IC50 (SCC-9 [10]): 32.4 µM
Activity (SCC-9 [11]): 44.2%
IC50 (MCF7): > 100 µM
Activity (SCC-9 [12]): Active
IC50 (HCT-15): 70.5 µM
IC50 (A549): > 100 µM
Activity (SCC-9 [13]): Active
Activity (SCC-9 [14]): Active
Activity (CAL-27 [15]): Active
Activity (SCC-9 [16]): 5.9%
Activity (SCC-9 [17]): 6.2%
Activity (CAL-27 [18]): Active
Activity (SCC-9 [19]): Active
Activity (SCC-9 [20]): Active
Activity (SCC-9 [21]): Active
Activity (SCC-9 [22]): Active
Activity (CAL-27 [23]): 9.4%
Activity (CAL-27 [24]): Active
Activity (CAL-27 [25]): 12.3%
Activity (SCC-9 [26]): 40.8%
Activity (CAL-27 [27]): 91%
IC50 [28]: > 100 µM
Activity (CAL-27 [29]): 2.7%
Activity (SCC-9 [30]): 77.6%
Activity (CAL-27 [31]): 87.1%
Activity (SCC-9 [32]): 71.4%
